Activity calls are given as the source filed them. The rule behind the calls is not given here. Bounds are passed on as bounds.

The values that follow come from ChEMBL document CHEMBL1145542, “Discovery of a new class of potent, selective, and orally bioavailable CRTH2 (DP2) receptor antagonists for the treatment of allergic inflammatory diseases” (J Med Chem, 2008).

In series [1] the target is T1, Prostaglandin D2 receptor 2 (Homo sapiens, UniProt Q9Y5Y4).
T1 sequence (Q9Y5Y4 whole entry): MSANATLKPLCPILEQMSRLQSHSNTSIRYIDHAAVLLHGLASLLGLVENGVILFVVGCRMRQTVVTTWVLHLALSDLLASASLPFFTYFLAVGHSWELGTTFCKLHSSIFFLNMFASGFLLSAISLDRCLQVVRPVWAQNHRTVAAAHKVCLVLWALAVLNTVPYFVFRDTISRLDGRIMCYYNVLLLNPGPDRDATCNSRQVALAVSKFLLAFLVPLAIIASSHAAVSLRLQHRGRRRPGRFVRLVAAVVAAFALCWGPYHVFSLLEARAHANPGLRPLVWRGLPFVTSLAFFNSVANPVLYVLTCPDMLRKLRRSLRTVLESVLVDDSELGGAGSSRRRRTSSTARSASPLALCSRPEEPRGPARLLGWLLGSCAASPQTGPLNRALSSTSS
In words: Displacement of [3H]PGD2 from human CRTH2 receptor expressed in CHO cells. In kind it is cell-based. In short, it runs like this: (§1)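 Scintillation proximity competition assay: 2–5 µg human or mouse CRTH2 membranes (nitrogen-cavitation, differential centrifugation) with WGA-SPA beads and 1.5 nM [3H]PGD2 in 10 mM HEPES/KOH pH 7.4, 10 mM MnCl2, protease inhibitors, 1% Me2SO, 90 min shaking at room temperature. Nonspecific binding with 1 µM PGD2. Ki by Cheng–Prusoff, mean of ≥3 independent experiments.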

For series [2], the target named is T2, Prostaglandin D2 receptor 2 (Mus musculus, UniProt Q9Z2J6).
T2 sequence (Q9Z2J6 whole entry): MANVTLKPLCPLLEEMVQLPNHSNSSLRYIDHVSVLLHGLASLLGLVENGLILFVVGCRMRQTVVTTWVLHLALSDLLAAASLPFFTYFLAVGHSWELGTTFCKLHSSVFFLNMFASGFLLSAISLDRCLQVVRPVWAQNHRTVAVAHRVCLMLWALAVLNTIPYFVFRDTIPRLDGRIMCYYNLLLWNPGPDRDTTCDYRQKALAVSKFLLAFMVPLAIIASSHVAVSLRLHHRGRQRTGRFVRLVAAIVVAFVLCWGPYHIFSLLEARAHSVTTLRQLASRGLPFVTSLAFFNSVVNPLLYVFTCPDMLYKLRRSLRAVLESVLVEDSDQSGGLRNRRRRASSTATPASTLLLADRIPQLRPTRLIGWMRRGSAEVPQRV
In words: Displacement of [3H]PGD2 from mouse CRTH2 receptor expressed in HEK293 cells. In kind it is cell-based. In short, it runs like this: as §1

Series [3] deals with T1, Prostaglandin D2 receptor 2. In words: Antagonist activity at human CRTH2 receptor expressed in CHO cell membrane by [35S]GTP-gamma-S binding assay. In kind it is functional, cell membranes. An outline of the steps: (§2)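 [35S]GTPγS binding at 30 °C on 10 µg human CRTH2 membranes in 20 mM HEPES/KOH pH 7.4, 10 mM MgCl2, 10 µg/mL saponin, 3 µM GDP, 150 mM NaCl, 2% Me2SO. PGD2 preincubation 10 min (antagonist mode: 80 nM PGD2), then 0.15 nM [35S]GTPγS for 30 min. Nonspecific binding with 10 µM GTPγS; stopped by centrifugation, scintillation counting.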

Series [4] can be described thus: Intrinsic clearance per mg of protein in human liver microsomes at 3 uM. It counts as ADME, Microsome. An outline of the steps: (§3)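 Rat or human liver microsomes (0.5 mg/mL final) in 0.1 M phosphate pH 7.4 with 3 µM compound (1% DMSO), preincubated at 37 °C, started with 1 mM NADPH. Quenched with cold acetonitrile at 0, 15, 30, 45 min; LC/MS-MS of compound disappearance gives intrinsic clearance.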

A short description of series [5]: Intrinsic clearance per mg of protein in rat liver microsomes at 3 uM. It counts as ADME, Microsome. In short, it runs like this: as §3
A short description of series [6]: Lipophilicity, log D of the compound. Particulars: octanol/water. It counts as physicochemical.
In series [7] the target is T3, Prostaglandin D2 receptor (Homo sapiens, UniProt Q13258).
T3 sequence (Q13258 whole entry): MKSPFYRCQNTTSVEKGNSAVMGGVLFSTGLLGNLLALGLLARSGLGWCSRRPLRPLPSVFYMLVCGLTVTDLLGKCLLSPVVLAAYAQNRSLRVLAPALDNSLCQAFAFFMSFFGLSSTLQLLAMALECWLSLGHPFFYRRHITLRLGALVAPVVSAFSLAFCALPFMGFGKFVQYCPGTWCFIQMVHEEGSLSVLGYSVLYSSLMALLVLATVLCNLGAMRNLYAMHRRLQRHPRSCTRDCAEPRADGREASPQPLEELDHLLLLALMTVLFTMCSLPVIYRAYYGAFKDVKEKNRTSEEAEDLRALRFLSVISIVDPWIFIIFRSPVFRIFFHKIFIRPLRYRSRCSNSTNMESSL
In words: Inhibition of prostaglandin D2 receptor.

The target in series [8] is Prostaglandin E2 receptor EP2 subtype (Homo sapiens, UniProt P43116). In words: Inhibition of prostanoid EP2 receptor.
Series [9] in a line: Inhibition of prostanoid EP3 receptor.
Series [10] can be described thus: Inhibition of prostanoid EP4 receptor.
Series [11] is described as follows: Inhibition of prostanoid FP receptor.
The nature of series [12]: Apparent permeability across human Caco-2 cell membrane at 10 uM. It counts as ADME, cell-based. An outline of the steps: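 Caco-2 monolayers grown 21 days on Transwell filters; TEER above 800 ohm·cm² required. 10 µM test compound in HBSS added apically (A to B) or basolaterally (B to A), 2 h at 37 °C. Both compartments sampled, analysed by LC/MS-MS.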
A short description of series [13]: AUC (0 to last t) in rat at 1 mg/kg, iv. In kind it is ADME, organism-based. The arrangement: time 0 - last, dose 1 mg/kg, route intravenous. Conditions: plasma. An outline of the steps: (§4)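 Male Sprague–Dawley or Janvier rats, three per route, dosed by oral gavage or iv bolus. Serial blood drawn through an indwelling carotid catheter up to 24 h post dose. Plasma pooled by time point, analysed by LC-MS/MS; non-compartmental analysis.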

Series [14] is described as follows: AUC (0 to last t) in rat at 5 mg/kg, po. In kind it is ADME, organism-based. The arrangement: time 0 - last, dose 5 mg/kg, route oral. Conditions: plasma. An outline of the steps:
as §4

Series [15] in a line: Oral bioavailability in rat at 5 mg/kg. Conditions: in vivo. In kind it is ADME, organism-based. An outline of the steps:
as §4

Series [16] can be described thus: Cmax in rat at 1 mg/kg, iv. It counts as ADME, organism-based. The arrangement: dose 1 mg/kg, route intravenous. Conditions: in vivo. An outline of the steps:
as §4

A short description of series [17]: Cmax in rat at 5 mg/kg, po. In kind it is ADME, organism-based. Set-up: dose 5 mg/kg, route oral. Conditions: in vivo. In short, it runs like this: as §4
The nature of series [18]: Tmax in rat at 1 mg/kg, iv. It counts as ADME, organism-based. The arrangement: dose 1 mg/kg, route intravenous. Conditions: in vivo. An outline of the steps:
as §4

Series [19] can be described thus: Tmax in rat at 5 mg/kg, po. In kind it is ADME, organism-based. Set-up: dose 5 mg/kg, route oral. Particulars: in vivo. An outline of the steps: as §4
A short description of series [20]: Half life in rat at 1 mg/kg, iv. In kind it is ADME, organism-based. Set-up: dose 1 mg/kg, route intravenous. Conditions: in vivo. An outline of the steps:
as §4

Series [21] can be described thus: Half life in rat at 5 mg/kg, po. In kind it is ADME, organism-based. The arrangement: dose 5 mg/kg, route oral. Particulars: in vivo. An outline of the steps:
as §4

Series [22] can be described thus: Clearance in rat at 1 mg/kg, iv. In kind it is ADME, organism-based. The arrangement: dose 1 mg/kg, route intravenous. Particulars: in vivo. An outline of the steps: as §4
Series [23] can be described thus: Volume of distribution at steady state in rat at 1 mg/kg, iv. It counts as ADME, organism-based. Particulars: in vivo, read-out: Vdss. The arrangement: dose 1 mg/kg, route intravenous. An outline of the steps: as §4
The target of series [24] is T4, Prostaglandin D2 receptor 2 (Homo sapiens) (UniProt Q9Y5Y4).
T4 sequence (whole entry): T1 sequence (Q9Y5Y4 whole entry)
In words: Inverse agonistic activity at human CRTH2 receptor expressed in CHO cell membrane by [35S]GTP-gamma-S binding assay. In kind it is functional, cell membranes. In short, it runs like this:
as §2

Chain of Prostaglandin E2 receptor EP2 subtype (P43116 whole entry): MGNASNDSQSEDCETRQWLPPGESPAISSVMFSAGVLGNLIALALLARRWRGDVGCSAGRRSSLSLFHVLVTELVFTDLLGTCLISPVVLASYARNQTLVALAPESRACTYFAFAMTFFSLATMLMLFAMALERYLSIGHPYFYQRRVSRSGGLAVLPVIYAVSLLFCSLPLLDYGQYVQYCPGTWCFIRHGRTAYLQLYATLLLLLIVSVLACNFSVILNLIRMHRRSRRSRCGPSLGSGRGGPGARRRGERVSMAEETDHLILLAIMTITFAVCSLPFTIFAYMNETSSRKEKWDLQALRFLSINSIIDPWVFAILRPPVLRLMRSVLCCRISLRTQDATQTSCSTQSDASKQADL

`O=C(O)CN1C(=O)[C@@]2(CC(=O)N(Cc3cccc(Cl)c3)C2=O)c2cc(Cl)ccc21`: the inhibition constant (Ki) is 0.023 µM in series [1] and 0.033 µM in series [2]. Also, the half-inhibitory concentration (IC50) in series [3] was 0.107 µM; in series [7], above 30 µM; in series [8], above 30 µM; in series [9], above 30 µM; in [10], above 30 µM; in series [11], above 30 µM. Besides, the microsomal CLint at 3 µM is 3 µL/min/mg in [4] and 8 µL/min/mg in [5]. In series [6], the pH-dependent lipophilicity (logD) is -0.4.

Take `O=C(O)CN1C(=O)C2(CC(=O)N(Cc3cc(Cl)ccc3F)C2)c2cc(Cl)ccc21` (single isomer, unassigned; form 1): the inhibitory constant (Ki) in series [1] came to 0.013 µM; in series [2], 0.088 µM. Besides, the microsomal CLint at 3 µM in [4] was found to be 3 µL/min/mg. Besides, in [12], the Papp at 10 µM was 18 nm/s. The log distribution coefficient (logD) in series [6] was -0.4. For the same compound, the AUC(0-t) was 1.39 µg·h/mL in [13] and 0.319 µg·h/mL in [14]. Besides, in series [15], the bioavailability was 5%. For the same compound, the Cmax in series [16] worked out at 5.06 µg/mL; in [17] it was 0.055 µg/mL. Besides, the time of peak concentration (Tmax) amounted to 0 h in series [18] and 1.5 h in series [19]. The half-life in series [20] is 0.9 h; in series [21] it was 8 h. In series [22], this compound had a clearance of 0.7 L/h/kg. In addition, the Vd in [23] came to 0.3 L/kg.

As for `O=C(O)CN1C(=O)C2(CC(=O)N(Cc3ccccc3)C2)c2cc(Cl)ccc21` (stereo unspecified), the inhibition constant Ki was found to be 0.702 µM in series [1] and 0.48 µM in series [2].

In the case of `O=C1CC2(C(=O)N1Cc1ccccc1)C(=O)N(Cc1nnn[nH]1)c1ccc(Cl)cc12` (stereo unspecified), the inhibition constant (Ki) in series [1] was 1.54 µM. In [24], the outcome was Active.
